Measured values from PubChem BioAssay AID493080 (Broad Institute, 2011).
“And” between values parts separate entries of the source, which are not always exact repeats. Identical values can stand only once. The source made the active and inactive calls.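 The calls were made as follows: active = growth inhibition with fitted AC50 no more than ten times the top valid dose; inconclusive = flat fit at 30 to 70% inhibition, or bad fit; inactive = the rest, including rises in signal.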

test system: C. albicans CaCi-2 + fluconazole, Alamar Blue growth, 48 h; test: Candida CaCi-2 inhibition with fluconazole present – dry powder retest, set 3, confirmation (AID 493080); settings: not given
In short: (§1)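 Control set: geldanamycin as positive control; test system: fluconazole-resistant C. albicans CaCi-2; input: inoculum A600 0.00015; signal: Alamar Blue fluorescence, Ex 544 nm, Em 590 nm; schedule: compound 48 h at 37 °C, dye 2 h at room temperature; dosing: pin-transferred compounds; buffer or medium: RPMI medium, MOPS-buffered; also added: fluconazole co-treatment at 8 µg/mL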

Row | SMILES | AC50
1 | O=C(Cn1c2ccccc2c2nc3n(c(=O)c21)CCS3)N1CCCC1 | 837 nM and 2700 nM
2 | CCN(CC)C(=O)Cn1c2ccccc2c2nc3n(c(=O)c21)CCS3 | 1670 nM and 1820 nM
3 | COC(=O)Cn1nc(-c2ccccc2)c2cc(Cl)ccc21 | 8100 nM
4 | O=C(c1ccc(Cl)cc1)N1CCN(c2nc3ccccc3s2)CC1 | 4120 nM
5 | COC(=O)Cn1nc(-c2ccccc2)c2ccccc21 | 2110 nM
6 | CC1CCN(C(=O)Cn2c3ccccc3c3nc4n(c(=O)c32)CCCS4)CC1 | 11000 nM
7 | O=c1c2[nH]c3ccc(F)cc3c2nc2n1CCS2 | 2960 nM
8 | COC(=O)Cn1nc(-c2ccc(C)cc2)c2ccccc21 | 8980 nM
9 | O=C(Cn1c2ccc(F)cc2c2nc3n(c(=O)c21)CCS3)N1CCCC1 | 532 nM
10 | O=c1c2[nH]c3ccccc3c2nc2n1CCS2 | 8160 nM
11 | O=C(Cn1c2ccccc2c2nc3n(c(=O)c21)CCS3)N1CCOCC1 | 2660 nM
12 | O=C(c1ccc(Cl)cc1)N1CCN(c2ccc(C(F)(F)F)cn2)CC1 | > 12000 nM (inactive)
13 | O=C(Cn1c2ccc(F)cc2c2nc3n(c(=O)c21)CCS3)N1CCCCCC1 | 1360 nM
14 | COc1ccnc(N2CCN(C(=O)c3ccc(Cl)cc3)CC2)c1 | > 12000 nM (inactive)
15 | O=C(Cn1c2ccccc2c2nc3n(c(=O)c21)CCS3)N1CCCCC1 | 2080 nM
16 | O=C(c1ccc(Cl)cc1)N1CCN(c2nc3ccccc3o2)CC1 | 12100 nM
17 | CC1CCN(C(=O)Cn2c3ccc(F)cc3c3nc4n(c(=O)c32)CCCS4)CC1 | 2090 nM
18 | O=C(Cn1c2ccc(F)cc2c2nc3n(c(=O)c21)CCS3)N1CCCCC1 | 384 nM
19 | CCN(CC)C(=O)Cn1c2ccc(F)cc2c2nc3n(c(=O)c21)CCS3 | 685 nM
20 | CC1CCN(C(=O)Cn2c3ccccc3c3nc4n(c(=O)c32)CCS4)CC1 | 2200 nM
21 | O=C(c1ccc(F)cc1)N1CCN(c2ccccn2)CC1 | > 12000 nM (inactive)

test system: not listed separately; test: as above; settings: C. albicans CaCi-2 + fluconazole, Alamar Blue growth, 48 h; at 1.2 µM (top of the series)
In short: as §1

Row | SMILES | activity change, negative = inhibition
22 | COc1ccc2c(c1)c1nc3n(c(=O)c1n2CC(=O)N1CCC(C)CC1)CCS3 | 15.5% (inactive)

same assay, conditions: C. albicans CaCi-2 + fluconazole, Alamar Blue growth, 48 h; at 12 µM (top of the series)

Row | SMILES | activity change, negative = inhibition
23 | O=C(Cn1nc(-c2ccccc2)c2cc(Cl)ccc21)N1CCOCC1 | -1.59% (inactive)
24 | CCCNC(=O)Cn1nc(-c2ccccc2)c2cc(Cl)ccc21 | 27.1% (inactive)
25 | CCOC(=O)c1nn(Cc2ccc(Cl)cc2)c2ccccc12 | 4.97% (inactive)
26 | O=C(Cn1c2ccccc2c2nc3n(c(=O)c21)CCS3)NCCc1ccc(Cl)cc1 | -0.805% (inactive)
27 | O=C(Cn1nc(-c2ccccc2)c2ccccc21)NCc1ccc(Cl)cc1 | -6.29% (inactive)
28 | CC(C)C(=O)N1CCN(c2ccccn2)CC1 | 6.09% (inactive)
29 | Cc1cccc(N2CCN(C(=O)c3ccc(Cl)cc3)CC2)n1 | -17.4% (inactive)
30 | COc1ccc2c(c1)c1nc3n(c(=O)c1n2CC(=O)N1CCC(Cc2ccccc2)CC1)CCS3 | -1.27% (inactive)
31 | O=C(O)Cn1nc(-c2ccccc2)c2ccccc21 | -8.71% (inactive)
32 | COC(=O)Cn1nc(C)c2ccccc21 | -1.03% (inactive)
33 | N#Cc1cccc(N2CCN(C(=O)c3ccc(Cl)cc3)CC2)n1 | 0.43% (inactive)
34 | N#Cc1ccc(C(=O)N2CCN(c3ccccn3)CC2)cc1 | -16.1% (inactive)
35 | O=C(Cn1c2ccccc2c2nc3n(c(=O)c21)CCCS3)c1ccc(F)cc1 | 3.71% (inactive)
36 | O=C(O)c1nn(Cc2ccc(Cl)cc2)c2ccccc12 | -7.95% (inactive)
37 | CCCCC(=O)N1CCN(c2ccccn2)CC1 | -2.66% (inactive)
38 | c1ccc(-c2n[nH]c3ccccc23)cc1 | 24.5% (inactive)
39 | CNC(=O)Cn1nc(-c2ccccc2)c2ccccc21 | 10.1% (inactive)
40 | CCCNC(=O)Cn1nc(-c2ccccc2)c2ccccc21 | 26.9% (inactive)
41 | O=C(Cn1nc(-c2ccccc2)c2ccccc21)N1CCc2ccccc2C1 | 3.01% (inactive)
42 | O=C(C1CCCCC1)N1CCN(c2ccccn2)CC1 | -20.7% (inactive)
43 | CCOC(=O)c1c2ccccc2nn1Cc1ccc(Cl)cc1 | 17.8% (inactive)
44 | O=C(c1cccc(Cl)c1)N1CCN(c2ccccn2)CC1 | 8.07% (inactive)
45 | O=C(c1ccccc1Cl)N1CCN(c2ccccn2)CC1 | 8.16% (inactive)
46 | COC(=O)Cn1c(-c2ccccc2)nc2ccccc21 | -5.95% (inactive)
47 | O=C(Cn1nc(C(=O)N2CCCCC2)c2ccccc21)N1CCOCC1 | -6.13% (inactive)
48 | N#Cc1cccnc1N1CCN(C(=O)c2ccc(Cl)cc2)CC1 | -11.5% (inactive)
49 | COCCC(=O)N1CCN(c2ccccn2)CC1 | -0.956% (inactive)
50 | O=C(c1ccc(Cl)cc1)N1CCN(c2cccc(C(F)(F)F)n2)CC1 | -1.86% (inactive)
